Test results: ChEMBL document CHEMBL1145396, “High-throughput synthesis and screening of cyclic peptide antibiotics” (J Med Chem, 2007)
Converted amounts (≈) assume the structure as drawn. The source made the active and inactive calls. The calls are words filed in the database; no cut-off is given here. Square brackets hold non-standard residues; d marks the D form. Peptide text beside a SMILES is read from it. Orn = NCCC[C@H](N)C(=O)O

What was measured:
Escherichia coli [1] = assay: Antimicrobial activity against Escherichia coli; type: functional
Summary of the method: (§1)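 Microtiter broth assay. Peptide stock in 30% DMSO/water, neutralized with sodium phosphate pH 7.0, added to a 1000-fold diluted overnight bacterial culture (1:5 into final volume). Incubated 7 h at 37 °C. Growth scored visually.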

Bacillus subtilis [2] = assay: Antimicrobial activity against Bacillus subtilis; type: functional; summary of the method: as §1
[3] = tested on: Staphylococcus epidermidis; assay: Antimicrobial activity against Staphylococcus epidermidis; type: functional; summary of the method: as §1
[4] = Toxicity assessed as hemolytic activity in human RBC; type: cell-based; conditions: erythrocyte
Summary of the method: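 Peptide stocks were serially diluted 2-fold in water, then mixed with fresh human erythrocytes diluted 100-fold in PBS pH 7.4. Incubated overnight at room temperature and inspected visually for lysis. MHC was taken as the lowest concentration lysing half of the cells.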

Enterococcus faecalis [5] = assay: Antimicrobial activity against Enterococcus faecalis; type: functional; summary of the method: as §1
[6] = Ratio of MHC for human RBC to MIC for Bacillus subtilis; type: functional
Escherichia coli [7] = assay: Antimicrobial activity against Escherichia coli at 32 ug/mL; type: functional, organism-based
Bacillus subtilis [8] = assay: Antimicrobial activity against Bacillus subtilis at 32 ug/mL; type: functional
Enterococcus faecalis [9] = assay: Antimicrobial activity against Enterococcus faecalis at 32 ug/mL; type: functional, organism-based
[10] = tested on: Staphylococcus epidermidis; assay: Antimicrobial activity against Staphylococcus epidermidis at 32 ug/mL; type: functional, organism-based

SMILES | MIC (Escherichia coli [1]) | MIC (Bacillus subtilis [2]) | MIC [3] | MIC (Enterococcus faecalis [5]) | MIC (Bacillus subtilis [8]) | Activity [4] | Ratio [6] | Activity (Escherichia coli [7]) | Activity (Bacillus subtilis [8]) | Activity (Enterococcus faecalis [9]) | Activity [10]
CCCNC(=O)C[C@H]1NC(=O)[C@@H](CCCCN)NC(=O)[C@H](Cc2ccccc2)NC(=O)[C@@H]2CCCN2C(=O)[C@@H](Cc2ccccc2)NC(=O)[C@@H]2CCCN2C(=O)[C@H](CCCN)NC(=O)[C@H](C(C)C)NC(=O)[C@H](Cc2ccc(O)cc2)NC(=O)[C@H](Cc2ccc(F)cc2)NC1=O | 32 µg/mL (≈ 24.3 µM) | 4 µg/mL (≈ 3.04 µM) | 32 µg/mL (≈ 24.3 µM) | 8 µg/mL (≈ 6.09 µM) | – | 128 µg/mL | 32 | – | – | – | –
CCCNC(=O)C[C@@H]1NC(=O)[C@@H](Cc2ccccc2)NC(=O)[C@H](Cc2ccccc2)NC(=O)[C@@H]2CCCN2C(=O)[C@@H](Cc2ccccc2)NC(=O)CNC(=O)[C@H](CCCN)NC(=O)[C@H](C(C)C)NC(=O)[C@H](Cc2ccc(O)cc2)NC(=O)[C@H](CCCCN)NC1=O | – | 8 µg/mL (≈ 6.37 µM) | 16 µg/mL (≈ 12.7 µM) | 32 µg/mL (≈ 25.5 µM) | – | 64 µg/mL | 8 | inactive | – | – | –
CCCNC(=O)C[C@@H]1NC(=O)[C@@H](Cc2ccccc2)NC(=O)[C@H](Cc2ccccc2)NC(=O)[C@@H]2CCCN2C(=O)[C@@H](Cc2ccccc2)NC(=O)CN(C)C(=O)[C@H](CCCN)NC(=O)[C@H](C(C)C)NC(=O)[C@H](Cc2ccc(O)cc2)NC(=O)[C@@H](Cc2ccccc2)NC1=O | 32 µg/mL (≈ 24.8 µM) | 32 µg/mL (≈ 24.8 µM) | – | – | – | – | – | – | – | – | –
CCCNC(=O)C[C@@H]1NC(=O)[C@@H](CCCNC(=N)N)NC(=O)[C@H](Cc2ccccc2)NC(=O)[C@@H]2CCCN2C(=O)[C@@H](Cc2ccccc2)NC(=O)[C@@H](CC(N)=O)NC(=O)[C@H](CCCN)NC(=O)[C@H](C(C)C)NC(=O)[C@H](Cc2ccc(O)cc2)NC(=O)[C@@H](CC(C)C)NC1=O | 32 µg/mL (≈ 24.5 µM) | 8 µg/mL (≈ 6.12 µM) | – | – | – | – | – | – | – | – | –
CCCNC(=O)C[C@H]1NC(=O)[C@@H](CCCNC(=N)N)NC(=O)[C@H](Cc2ccccc2)NC(=O)[C@@H]2CCCN2C(=O)[C@@H](Cc2ccccc2)NC(=O)[C@H](Cc2ccc(F)cc2)NC(=O)[C@H](CCCN)NC(=O)[C@H](C(C)C)NC(=O)[C@H](Cc2ccc(O)cc2)NC(=O)CNC1=O | – | – | – | – | – | – | 8 | – | – | – | –
CCCNC(=O)C[C@@H]1NC(=O)[C@@H](CCCNC(=N)N)NC(=O)[C@H](Cc2ccccc2)NC(=O)[C@@H]2CCCN2C(=O)[C@@H](Cc2ccccc2)NC(=O)[C@H](Cc2ccc(F)cc2)NC(=O)[C@H](CCCN)NC(=O)[C@H](C(C)C)NC(=O)[C@H](Cc2ccc(O)cc2)NC(=O)CNC1=O [listing 2 of 2 here] | – | – | – | – | – | 16 µg/mL | – | – | – | – | –
CCCNC(=O)C[C@@H]1NC(=O)[C@@H](CCCNC(=N)N)NC(=O)[C@H](Cc2ccccc2)NC(=O)[C@@H]2CCCN2C(=O)[C@@H](Cc2ccccc2)NC(=O)[C@@H]2CCCN2C(=O)[C@H](CCCN)NC(=O)[C@H](C(C)C)NC(=O)[C@H](Cc2ccc(O)cc2)NC(=O)[C@@H](C)NC1=O | 32 µg/mL (≈ 25.6 µM) | > 32 µg/mL | – | – | – | – | – | inactive | inactive | inactive | inactive
CCCNC(=O)C[C@@H]1NC(=O)[C@@H](CCCNC(=N)N)NC(=O)[C@H](Cc2ccccc2)NC(=O)[C@@H]2CCCN2C(=O)[C@@H](Cc2ccccc2)NC(=O)[C@@H](CC(C)C)NC(=O)[C@H](CCCN)NC(=O)[C@H](C(C)C)NC(=O)[C@H](Cc2ccc(O)cc2)NC(=O)[C@H](CCCCN)NC1=O | 32 µg/mL (≈ 24.2 µM) | 8 µg/mL (≈ 6.05 µM) | 8 µg/mL (≈ 6.05 µM) | 16 µg/mL (≈ 12.1 µM) | – | 128 µg/mL | 16 | – | – | – | –
CCCNC(=O)C[C@@H]1NC(=O)[C@@H](CCCCN)NC(=O)[C@H](Cc2ccccc2)NC(=O)[C@@H]2CCCN2C(=O)[C@@H](Cc2ccccc2)NC(=O)[C@@H]2CCCN2C(=O)[C@H](CCCN)NC(=O)[C@H](C(C)C)NC(=O)[C@H](Cc2ccc(O)cc2)NC(=O)[C@H](Cc2ccc(F)cc2)NC1=O | 32 µg/mL (≈ 24.3 µM) | > 32 µg/mL | – | – | – | – | – | inactive | inactive | inactive | inactive
CCCNC(=O)C[C@H]1NC(=O)[C@@H](CCCNC(=N)N)NC(=O)[C@H](Cc2ccccc2)NC(=O)[C@@H]2CCCN2C(=O)[C@@H](Cc2ccccc2)NC(=O)[C@@H]2CCCN2C(=O)[C@H](CCCN)NC(=O)[C@H](C(C)C)NC(=O)[C@H](Cc2ccc(O)cc2)NC(=O)[C@@H](C)NC1=O | – | – | – | – | 0.5 µg/mL (≈ 0.4 µM) | 514 µg/mL | 1024 | inactive | – | inactive | inactive

More lines, in order of falling MIC (Bacillus subtilis [2]), values ahead:

MIC (Escherichia coli [1]) | MIC (Bacillus subtilis [2]) | MIC [3] | MIC (Enterococcus faecalis [5]) | MIC (Bacillus subtilis [8]) | SMILES | Activity [4] | Ratio [6] | Activity (Escherichia coli [7]) | Activity (Bacillus subtilis [8]) | Activity (Enterococcus faecalis [9]) | Activity [10]
32 µg/mL (≈ 23.8 µM) | 4 µg/mL (≈ 2.98 µM) | 4 µg/mL (≈ 2.98 µM) | 16 µg/mL (≈ 11.9 µM) | – | CCCNC(=O)C[C@@H]1NC(=O)[C@@H](CCCCN)NC(=O)[C@H](Cc2ccccc2)NC(=O)[C@@H]2CCCN2C(=O)[C@@H](Cc2ccccc2)NC(=O)[C@H](Cc2ccc(O)cc2)NC(=O)[C@H](CCCN)NC(=O)[C@H](C(C)C)NC(=O)[C@H](Cc2ccc(O)cc2)NC(=O)[C@H](CCCCN)NC1=O | 128 µg/mL | 32 | – | – | – | –
16 µg/mL (≈ 12 µM) | 2 µg/mL (≈ 1.5 µM) | 2 µg/mL (≈ 1.5 µM) | 8 µg/mL (≈ 6 µM) | – | CCCNC(=O)C[C@@H]1NC(=O)[C@@H](CCCNC(=N)N)NC(=O)[C@H](Cc2ccccc2)NC(=O)[C@@H]2CCCN2C(=O)[C@@H](Cc2ccccc2)NC(=O)[C@H](Cc2ccc(F)cc2)NC(=O)[C@H](CCCN)NC(=O)[C@H](C(C)C)NC(=O)[C@H](Cc2ccc(O)cc2)NC(=O)[C@H](CO)NC1=O | 16 µg/mL | 8 | – | – | – | –
16 µg/mL (≈ 11.9 µM) | 2 µg/mL (≈ 1.49 µM) | 4 µg/mL (≈ 2.98 µM) | 16 µg/mL (≈ 11.9 µM) | – | CCCNC(=O)C[C@H]1NC(=O)[C@@H](CCCCN)NC(=O)[C@H](Cc2ccccc2)NC(=O)[C@@H]2CCCN2C(=O)[C@@H](Cc2ccccc2)NC(=O)[C@H](Cc2ccc(O)cc2)NC(=O)[C@H](CCCN)NC(=O)[C@H](C(C)C)NC(=O)[C@H](Cc2ccc(O)cc2)NC(=O)[C@H](CCCCN)NC1=O | 64 µg/mL | 32 | – | – | – | –
4 µg/mL (≈ 3.07 µM) | 1 µg/mL (≈ 0.768 µM) | 1 µg/mL (≈ 0.768 µM) | 2 µg/mL (≈ 1.54 µM) | – | CCCNC(=O)C[C@@H]1NC(=O)[C@@H](CCCNC(=N)N)NC(=O)[C@H](Cc2ccccc2)NC(=O)[C@@H]2CCCN2C(=O)[C@@H](Cc2ccccc2)NC(=O)[C@H](Cc2ccc(F)cc2)NC(=O)[C@H](CCCN)NC(=O)[C@H](C(C)C)NC(=O)[C@H](Cc2ccc(O)cc2)NC(=O)CNC1=O [listing 1 of 2 here] | – | – | – | – | – | –
8 µg/mL (≈ 6.3 µM) | 1 µg/mL (≈ 0.787 µM) | 1 µg/mL (≈ 0.787 µM) | 1 µg/mL (≈ 0.787 µM) | – | CC(C)C[C@@H]1NC(=O)[C@H](CCCN)NC(=O)[C@H](C(C)C)NC(=O)[C@H](Cc2ccc(O)cc2)NC(=O)[C@H](CCC(N)=O)NC(=O)[C@H](CC(N)=O)NC(=O)[C@@H](Cc2ccccc2)NC(=O)[C@H](Cc2ccccc2)NC(=O)[C@@H]2CCCN2C(=O)[C@@H](Cc2ccccc2)NC1=O [TYROCIDINE A] (cyclo(F[dF]NQYV[Orn]L[dF]P)) | 2 µg/mL | 2 | – | – | – | –
8 µg/mL (≈ 5.71 µM) | 1 µg/mL (≈ 0.713 µM) | 4 µg/mL (≈ 2.85 µM) | 8 µg/mL (≈ 5.71 µM) | – | CCCNC(=O)C[C@@H]1NC(=O)[C@@H](CCCNC(=N)N)NC(=O)[C@H](Cc2ccccc2)NC(=O)[C@@H]2CCCN2C(=O)[C@@H](Cc2ccccc2)NC(=O)[C@H](Cc2ccc(F)cc2)NC(=O)[C@H](CCCN)NC(=O)[C@H](C(C)C)NC(=O)[C@H](Cc2ccc(O)cc2)NC(=O)[C@H](CCCNC(=N)N)NC1=O | 8 µg/mL | 4 | – | – | – | –
